Measurements published in PubChem BioAssay AID504831 (Southern Research Specialized Biocontainment Screening …, 2011).

Tested on: Bladder 5637 cells viability, CellTiter-Glo, 72 h
Test: cytotoxicity in 5637 bladder cells, dose response, cytotoxicity control for bacterial capsule biogenesis inhibitors, cell-based, set 3 (AID 504831)
Procedure, shortened: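 Material: human bladder carcinoma 5637 cell line; dosing: 8 doses, 2.3–300 µM; timing: 72 h compound exposure of cells; technique: CellTiter-Glo luminescence; measure: CC50 from dose-response fit, viability versus mean cell-only control; control set: Hyamine positive control, untreated cell control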

| Compound | CC50 [µM] |
| --- | --- |
| O=C(Nc1cc(-c2ccccc2)sc1C(=O)O)c1cccc(Cl)c1 | 52.6 |
| O=C(Nc1cc(-c2ccccc2)sc1C(=O)O)c1ccc(Cl)s1 | 71.5 |
| CCOc1ccc(-c2cc(NC(=O)c3cccc(Cl)c3)c(C(=O)O)s2)cc1 | 83.9 |
| Cc1ccc(C(=O)Nc2cc(-c3ccccc3)sc2C(=O)O)s1 | 63.6 |
| O=C(Nc1cc(-c2ccccc2)sc1C(=O)O)c1cccc(F)c1 | 76.9 |
| O=C(O)c1sc(-c2ccccc2)cc1NC(=O)C1CCCCC1 | 115 |
| O=C(Nc1cc(-c2ccccc2)sc1C(=O)O)c1ccc(Br)o1 | 104 |
| O=C(Nc1cc(-c2ccccc2)sc1C(=O)O)c1cc(Cl)c2c(c1)OCCO2 | 242 |
| CCOc1ccc(-c2cc(NC(=O)c3ccc(OC)c(OC)c3)c(C(=O)O)s2)cc1 | 82.8 |
| O=C(O)c1sc(-c2ccccc2)cc1NC(=O)C1CCCC1 | 169 |
| Cc1onc(-c2ccccc2)c1C(=O)Nc1cc(-c2ccccc2)sc1C(=O)O | 52.6 |
| Cc1c(C(=O)Nc2cc(-c3ccccc3)sc2C(=O)O)oc2ccccc12 | 48.7 |
| O=C(Nc1cc(-c2ccccc2)sc1C(=O)O)c1cc2ccccc2o1 | 167 |
| O=C(Nc1cc(-c2ccccc2)sc1C(=O)O)c1ccc2c(c1)OCCO2 | 82.1 |
| O=C(Nc1cc(-c2ccccc2)sc1C(=O)O)c1cccs1 | 89.3 |
| COC(=O)c1sc(-c2ccccc2)cc1NC(=O)c1c(F)cccc1F | 10.4 |
